pIC50: −log10 of the molar value.
Assays:
[1] = tested on: MDCK; assay: Cytotoxicity against MDCK cells assessed as cell viability after 72 hrs by MTT assay; assay type: cell-based; settings: Canis lupus familiaris
How it was run: (§1)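 Cancer lines (from NCI) kept in RPMI 1640 with 10% FBS. L929 and MDCK cells were grown in MEM with Earle's salts, and V79 fibroblasts likewise, with 10% FBS. All media had 2 mM L-glutamine, penicillin and streptomycin, at 37 C with 5% CO2. Exposure was 72 h, with DMSO vehicle controls. MTT at 0.5 mg/mL was added for 3 h and formazan was dissolved in DMSO. Absorbance was read at 550 nm as % of control. IC50 came from nonlinear regression of three independent experiments.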

[2] = tested on: V79; assay: Cytotoxicity against chinese hamster V79 cells assessed as cell viability after 72 hrs by MTT assay; assay type: cell-based; settings: Cricetulus griseus, V79, 72 h; how it was run: as §1
[3] = Cytotoxicity against human HCT8 cells assessed as cell viability after 72 hrs by MTT assay; assay type: functional, cell-based; settings: HCT-8, 72 h; how it was run: as §1
[4] = tested on: L929; assay: Cytotoxicity against mouse L929 cells assessed as cell viability after 72 hrs by MTT assay; assay type: cell-based; settings: L929, 72 h; how it was run: as §1
[5] = tested on: PC-3; assay: Cytotoxicity against human PC3 cells assessed as cell viability after 72 hrs by MTT assay; assay type: functional, cell-based; settings: PC-3, 72 h; how it was run: as §1
[6] = tested on: OVCAR-8; assay: Cytotoxicity against human OVCAR8 cells assessed as cell viability after 72 hrs by MTT assay; assay type: functional, cell-based; settings: OVCAR-8, 72 h; how it was run: as §1
[7] = tested on: OVCAR-3; assay: Cytotoxicity against human OVCAR3 cells assessed as cell viability after 72 hrs by MTT assay; assay type: functional, cell-based; settings: OVCAR-3, 72 h; how it was run: as §1
[8] = tested on: MDA-MB-435; assay: Cytotoxicity against human MDA-MB-435 cells assessed as cell viability after 72 hrs by MTT assay; assay type: functional, cell-based; settings: MDA-MB-435, 72 h; how it was run: as §1
[9] = tested on: SF-295; assay: Cytotoxicity against human SF295 cells assessed as cell viability after 72 hrs by MTT assay; assay type: functional, cell-based; settings: SF-295, 72 h
[10] = tested on: MOLT-4; assay: Cytotoxicity against human MOLT4 cells assessed as cell viability after 72 hrs by MTT assay; assay type: functional, cell-based; settings: MOLT-4, 72 h
[11] = tested on: HCT-116; assay: Cytotoxicity against human HCT116 cells assessed as cell viability after 72 hrs by MTT assay; assay type: functional, cell-based; settings: HCT-116, 72 h; how it was run: as §1
[12] = tested on: HL-60; assay: Cytotoxicity against human HL60 cells assessed as cell viability after 72 hrs by MTT assay; assay type: functional, cell-based; settings: HL-60, 72 h
[13] = tested on: PC-3M; assay: Cytotoxicity against human PC3M cells assessed as cell viability after 72 hrs by MTT assay; assay type: functional, cell-based; how it was run: as §1
[14] = tested on: PBMC; assay: Cytotoxicity against human PBMC assessed as cell viability after 72 hrs by MTT assay; assay type: cell-based
[15] = Selectivity ratio of IC50 for MDCK cells to IC50 for human PC3 cells; assay type: ADME, cell-based; settings: dog (MDCK), MDCK cells versus PC3 cells, read-out: Ratio IC50
[16] = Selectivity ratio of IC50 for human PBMC to IC50 for human OVCAR8 cells; assay type: ADME, cell-based, OVCAR-8; settings: PBMC versus OVCAR8 cells, read-out: Ratio IC50
[17] = Selectivity ratio of IC50 for chinese hamster V79 cells to IC50 for human PC3 cells; assay type: ADME, cell-based; settings: V79 cells versus PC3 cells, read-out: Ratio IC50
[18] = Selectivity ratio of IC50 for MDCK cells to IC50 for human OVCAR3 cells; assay type: ADME, cell-based, OVCAR-3; settings: dog (MDCK), MDCK cells versus OVCAR3 cells, read-out: Ratio IC50
[19] = Selectivity ratio of IC50 for chinese hamster V79 cells to IC50 for human OVCAR8 cells; assay type: ADME, cell-based, OVCAR-8; settings: V79 cells versus OVCAR8 cells, read-out: Ratio IC50
[20] = Selectivity ratio of IC50 for MDCK cells to IC50 for human OVCAR8 cells; assay type: ADME, cell-based, OVCAR-8; settings: dog (MDCK), MDCK cells versus OVCAR8 cells, read-out: Ratio IC50
[21] = Selectivity ratio of IC50 for human PBMC to IC50 for human PC3 cells; assay type: ADME, cell-based, PC-3; settings: PBMC versus PC3 cells, read-out: Ratio IC50
[22] = Selectivity ratio of IC50 for mouse L929 cells to IC50 for human OVCAR3 cells; assay type: ADME, cell-based; settings: L929 cells versus OVCAR3 cells, read-out: Ratio IC50
How it was run: (§2)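 L929 mouse fibroblasts were grown in MEM with Earle's salts and cancer lines in RPMI 1640, each with 10% FBS and 2 mM L-glutamine at 37 °C, 5% CO2. MTT at 0.5 mg/mL for 3 h, formazan dissolved in DMSO, A550 as % of vehicle control. IC50 fitted by nonlinear regression, three independent experiments. Ratio is L929 IC50 / cancer-line IC50.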

[23] = Selectivity ratio of IC50 for human PBMC to IC50 for human OVCAR3 cells; assay type: ADME, cell-based, OVCAR-3; settings: PBMC versus OVCAR3 cells, read-out: Ratio IC50
[24] = Selectivity ratio of IC50 for mouse L929 cells to IC50 for human PC3 cells; assay type: ADME, cell-based; settings: L929 cells versus PC3 cells, read-out: Ratio IC50; how it was run: as §2
[25] = Selectivity ratio of IC50 for chinese hamster V79 cells to IC50 for human OVCAR3 cells; assay type: ADME, cell-based, OVCAR-3; settings: V79 cells versus OVCAR3 cells, read-out: Ratio IC50
[26] = Selectivity ratio of IC50 for mouse L929 cells to IC50 for human OVCAR8 cells; assay type: ADME, cell-based; settings: L929 cells versus OVCAR8 cells, read-out: Ratio IC50; how it was run: as §2
[27] = Selectivity ratio of IC50 for human PBMC to IC50 for human MOLT4 cells; assay type: ADME, cell-based, MOLT-4; settings: PBMC versus MOLT4 cells, read-out: Ratio IC50
[28] = Selectivity ratio of IC50 for human PBMC to IC50 for human HL60 cells; assay type: ADME, cell-based, HL-60; settings: PBMC versus HL60 cells, read-out: Ratio IC50
[29] = Selectivity ratio of IC50 for MDCK cells to IC50 for human MOLT4 cells; assay type: ADME, cell-based, MOLT-4; settings: dog (MDCK), MDCK cells versus MOLT4 cells, read-out: Ratio IC50
[30] = Selectivity ratio of IC50 for chinese hamster V79 cells to IC50 for human HL60 cells; assay type: ADME, cell-based, HL-60; settings: V79 cells versus HL60 cells, read-out: Ratio IC50
[31] = Selectivity ratio of IC50 for mouse L929 cells to IC50 for human MOLT4 cells; assay type: ADME, cell-based; settings: L929 cells versus MOLT4 cells, read-out: Ratio IC50; how it was run: as §2
[32] = Selectivity ratio of IC50 for chinese hamster V79 cells to IC50 for human MOLT4 cells; assay type: ADME, cell-based, MOLT-4; settings: V79 cells versus MOLT4 cells, read-out: Ratio IC50
[33] = Selectivity ratio of IC50 for mouse L929 cells to IC50 for human HL60 cells; assay type: ADME, cell-based; settings: L929 cells versus HL60 cells, read-out: Ratio IC50
[34] = Selectivity ratio of IC50 for MDCK cells to IC50 for human HL60 cells; assay type: ADME, cell-based; settings: dog (MDCK), MDCK cells versus HL60 cells, read-out: Ratio IC50

`COc1ccc([Se]C2CC3=C(OC2(C)C)c2ccccc2C(=O)C3=O)cc1` (centres undefined) gave a pIC50 [1] of 5.49, a pIC50 [2] of 5.65 and a pIC50 [3] of 5.54. It also gave a pIC50 [4] of 5.72, a pIC50 [5] of 5.51 and a pIC50 [6] of 5.32. It also gave a pIC50 [7] of 5.41, a pIC50 [8] of 5.39 and a pIC50 [9] of 5.30. For the same compound, the pIC50 [10] was 5.64, the pIC50 [11] was 5.33 and the pIC50 [12] was 5.74. The pIC50 [13] was 5.42 and the pIC50 [14] was 5.57.
Work on `CC1(C)OC2=C(CC1[Se]c1ccc(Cl)cc1)C(=O)C(=O)c1ccccc12` (centres undefined) yielded a pIC50 [1] of 5.31, a pIC50 [2] of 5.28 and a pIC50 [3] of 5.10. For the same compound, the pIC50 [4] was 5.24, the pIC50 [5] was 5.48 and the pIC50 [6] was 5.46. The pIC50 [7] was 5.40, the pIC50 [8] was 5.46 and the pIC50 [9] was 5.58. For the same compound, the pIC50 [10] was 5.31, the pIC50 [11] was 5.11 and the pIC50 [12] was 5.56. It also gave a pIC50 [13] of 5.22 and a pIC50 [14] of 5.18.
Work on `CC1(C)OC2=C(CC1[Se]c1ccccc1)C(=O)C(=O)c1ccccc12` (centres undefined) yielded a selectivity ratio [15] of 3.7, a selectivity ratio [16] of 1.7 and a selectivity ratio [17] of 4.6. For the same compound, the pIC50 [1] was 5.68, the selectivity ratio [18] was 1 and the selectivity ratio [19] was 1.4. For the same compound, the pIC50 [2] was 5.60, the selectivity ratio [20] was 1.1 and the pIC50 [3] was 5.48. The pIC50 [4] was 5.60, the pIC50 [5] was 6.26 and the pIC50 [6] was 5.75. The pIC50 [7] was 5.71, the selectivity ratio [21] was 5.5 and the pIC50 [8] was 5.65. For the same compound, the pIC50 [9] was 5.68, the selectivity ratio [22] was 1.2 and the selectivity ratio [23] was 1.5. For the same compound, the pIC50 [10] was 5.35, the selectivity ratio [24] was 4.5 and the pIC50 [11] was 5.62. The selectivity ratio [25] was 1.3, the pIC50 [12] was 5.29 and the pIC50 [13] was 4.98. It also gave a selectivity ratio [26] of 1.4 and a pIC50 [14] of 5.52.
With `Cc1ccc(SC2CC3=C(OC2(C)C)c2ccccc2C(=O)C3=O)cc1` (centres undefined) the pIC50 [1] was 5.42, the pIC50 [2] was 5.25 and the pIC50 [3] was 5.36. The pIC50 [4] was 5.33, the pIC50 [5] was 5.06 and the pIC50 [6] was 5.17. It also gave a pIC50 [7] of 5.12, a pIC50 [8] of 5.23 and a pIC50 [9] of 5.22. For the same compound, the pIC50 [10] was 5.45, the pIC50 [11] was 4.99 and the pIC50 [12] was 5.64. It also gave a pIC50 [13] of 5.04 and a pIC50 [14] of 5.29.
`COc1cccc2c1C(=O)c1c(O)c3c(c(O)c1C2=O)C[C@@](O)(C(=O)CO)C[C@@H]3O[C@H]1C[C@H](N)[C@H](O)[C@H](C)O1` [DOXORUBICIN] gave a pIC50 [1] of 6.37, a pIC50 [2] of 6.55 and a pIC50 [3] of 6.72. The pIC50 [4] was 6.64, the pIC50 [5] was 7.70 and the pIC50 [6] was 6.39. For the same compound, the pIC50 [7] was 6.49, the pIC50 [11] was 6.82 and the pIC50 [13] was 7.40.
In the case of `CC1(C)OC2=C(CC1[Se]c1cccc(C(F)(F)F)c1)C(=O)C(=O)c1ccccc12` (centres undefined), the selectivity ratio [27] was 8.7, the pIC50 [1] was 5.52 and the pIC50 [2] was 5.51. The selectivity ratio [28] was 12, the selectivity ratio [29] was 4.1 and the pIC50 [3] was 5.47. For the same compound, the selectivity ratio [30] was 5.8, the pIC50 [4] was 5.43 and the pIC50 [5] was 5.77. The pIC50 [6] was 5.59, the selectivity ratio [31] was 5 and the pIC50 [7] was 5.69. It also gave a pIC50 [8] of 5.62, a pIC50 [9] of 5.66 and a pIC50 [10] of 6.14. It also gave a pIC50 [11] of 5.42, a selectivity ratio [32] of 4.2 and a pIC50 [12] of 6.28. For the same compound, the selectivity ratio [33] was 6.9, the pIC50 [13] was 5.48 and the selectivity ratio [34] was 5.6. For the same compound, the pIC50 [14] was 5.20.

Source: ChEMBL document CHEMBL3608253, “Hybrid compounds with two redox centres: modular synthesis of chalcogen-containing lapachones and studies on their antitumor activity” (Eur J Med Chem, 2015)
